The source made the active and inactive calls. The rule behind the calls is not given here.
Assays:
Rattus norvegicus [1] = assay: Antihypertensive activity in spontaneously hypertensive rat assessed as reduction in mean arterial pressure at 80 mg/kg, po up to 24 hrs; type: functional, organism-based; design: dose 80 mg/kg; conditions: Artery
Summary of the method: (§1)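 Spontaneously hypertensive rats received a single oral dose of 40 or 80 mg/kg. Systolic, diastolic and mean arterial pressure were recorded from 0 to 24 h after dosing, with heart rate monitored in parallel. Data are given as mean ± SEM (n = 8), and significance was tested against the respective control (p < 0.05, p < 0.01).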

Rattus norvegicus [2] = assay: Antihypertensive activity in spontaneously hypertensive rat assessed as reduction in diastolic arterial pressure at 80 mg/kg, po at 6 hrs; type: functional, Artery; design: scale not given: the % may be the effect or the level left; summary of the method: as §1
Rattus norvegicus [3] = assay: Antihypertensive activity in spontaneously hypertensive rat assessed as reduction in diastolic arterial pressure at 80 mg/kg, po up to 24 hrs; type: functional, organism-based; design: dose 80 mg/kg; conditions: Artery; summary of the method: as §1
Rattus norvegicus [4] = assay: Toxicity in spontaneously hypertensive rat assessed as change in basal heart rate at 50 mg/kg, po measured up to 24 hrs; type: organism-based; design: dose 50 mg/kg, route oral; conditions: in vivo
Rattus norvegicus [5] = assay: Antihypertensive activity in spontaneously hypertensive rat assessed as reduction in systolic arterial pressure at 80 mg/kg, po measured up to 24 hrs; type: functional, organism-based; design: dose 80 mg/kg; conditions: Artery; summary of the method: as §1
Rattus norvegicus [6] = assay: Antihypertensive activity in spontaneously hypertensive rat assessed as reduction in systolic arterial pressure at 40 mg/kg, po measured up to 24 hrs; type: functional, organism-based; design: dose 40 mg/kg; conditions: Artery; summary of the method: as §1
Rattus norvegicus [7] = assay: Antihypertensive activity in spontaneously hypertensive rat assessed as reduction in diastolic arterial pressure at 40 mg/kg, po at 6 hrs; type: functional, organism-based; design: dose 40 mg/kg; conditions: Artery; summary of the method: as §1

| SMILES | Activity (Rattus norvegicus [1]) | Activity (Rattus norvegicus [2]) | Activity (Rattus norvegicus [3]) | Activity (Rattus norvegicus [4]) | Activity (Rattus norvegicus [5]) | Activity (Rattus norvegicus [6]) | Activity (Rattus norvegicus [7]) |
| --- | --- | --- | --- | --- | --- | --- | --- |
| C[C@H]1OCc2c(ccc(O)c2O)C1=O | Active | 30% | Active | Non-toxic | Active | – | – |
| C[C@H](CS)C(=O)N1CCC[C@H]1C(=O)O | – | – | – | – | – | Active | Active |
| C[C@@H]1OCc2c(ccc(O)c2O)C1=O | Active | – | Active | Non-toxic | Active | – | – |
| CC1OCc2c(ccc(O)c2O)C1=O (racemic) | Active | – | Active | Non-toxic | Active | – | – |

— ChEMBL document CHEMBL2169763, “Chiral separation, configurational identification and antihypertensive evaluation of (±)-7,8-dihydroxy-3-methyl-isochromanone-4” (Bioorg Med Chem Lett, 2012)
